Measured values: ChEMBL document CHEMBL4138073, “Synthesis and biological evaluation of 8-hydroxy-2,7-naphthyridin-2-ium salts as novel inhibitors of acetylcholinesterase (AChE) and butyrylcholinesterase (BChE)” (Medchemcomm, 2017)
Calls of active or inactive are those of the source. No cut-off for these calls is given here.

What was measured:
[1] = target: Cholinesterase (Equus caballus) (UniProt P81908); assay: Inhibition of horse serum BChE at 10 uM using butyrylthiocholine chloride substrate by spectrophotometry based Ellman's assay
Outline: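 Ellman kinetic assay in microplates: equine serum BChE (final 0.350 U/ml) added last to start reaction; butyrylthiocholine chloride pseudo-substrate with DTNB; absorbance at 412 nm; 25 °C (room temperature). Tris-HCl 50 mM pH 8 buffer with DMSO ≤0.05% final. Compound absorbance read before enzyme addition as blank. Physostigmine 10 µM final as positive control. Primary screen at 10 µM.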

Acetylcholinesterase = Acetylcholinesterase (Electrophorus electricus, UniProt O42275); assay: Inhibition of electric eel AChE at using acetylthiocholine iodide substrate by spectrophotometry based Ellman's assay
Cholinesterase = Cholinesterase (Equus caballus, UniProt P81908); assay: Inhibition of horse serum BChE at using butyrylthiocholine chloride substrate by spectrophotometry based Ellman's assay
[2] = Dissociation constant, pKa of the compound at 52 uM at pH 2.3 to 12.3 by UV-Vis spectroscopy; assay type: physicochemical

Cholinesterase (Equus caballus), sequence (P81908 whole entry): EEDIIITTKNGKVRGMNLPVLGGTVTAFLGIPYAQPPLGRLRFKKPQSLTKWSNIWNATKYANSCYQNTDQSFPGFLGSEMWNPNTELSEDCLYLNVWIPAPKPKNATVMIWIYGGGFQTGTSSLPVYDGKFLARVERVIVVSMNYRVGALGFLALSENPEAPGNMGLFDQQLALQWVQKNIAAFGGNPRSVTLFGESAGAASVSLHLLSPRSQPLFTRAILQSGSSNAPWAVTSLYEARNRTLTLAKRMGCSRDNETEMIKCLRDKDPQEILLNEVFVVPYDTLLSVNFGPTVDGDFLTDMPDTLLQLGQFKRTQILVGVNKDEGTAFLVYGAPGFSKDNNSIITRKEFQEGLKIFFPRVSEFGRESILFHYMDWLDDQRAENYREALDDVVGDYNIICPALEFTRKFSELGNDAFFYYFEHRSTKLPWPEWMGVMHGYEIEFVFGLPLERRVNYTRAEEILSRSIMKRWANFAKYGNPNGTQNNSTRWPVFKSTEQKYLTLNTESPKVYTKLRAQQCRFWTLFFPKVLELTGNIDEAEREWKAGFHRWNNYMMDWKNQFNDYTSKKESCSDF
Acetylcholinesterase, sequence (O42275 whole entry): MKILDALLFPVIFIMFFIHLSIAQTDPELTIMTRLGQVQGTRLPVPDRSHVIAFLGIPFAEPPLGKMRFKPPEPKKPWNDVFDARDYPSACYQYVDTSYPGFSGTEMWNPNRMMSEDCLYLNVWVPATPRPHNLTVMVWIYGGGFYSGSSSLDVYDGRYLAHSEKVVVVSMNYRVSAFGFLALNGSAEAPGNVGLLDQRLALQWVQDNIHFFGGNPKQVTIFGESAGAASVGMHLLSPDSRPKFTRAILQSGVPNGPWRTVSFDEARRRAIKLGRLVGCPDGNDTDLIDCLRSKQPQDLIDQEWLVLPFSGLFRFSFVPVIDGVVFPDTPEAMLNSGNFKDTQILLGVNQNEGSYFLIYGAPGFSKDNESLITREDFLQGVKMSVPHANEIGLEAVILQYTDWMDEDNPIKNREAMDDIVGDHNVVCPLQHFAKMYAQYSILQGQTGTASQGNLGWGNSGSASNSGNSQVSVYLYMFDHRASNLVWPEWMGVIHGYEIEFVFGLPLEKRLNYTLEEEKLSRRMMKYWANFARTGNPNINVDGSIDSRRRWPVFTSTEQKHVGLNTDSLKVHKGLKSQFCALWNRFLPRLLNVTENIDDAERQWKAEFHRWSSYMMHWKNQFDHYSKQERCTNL
Cholinesterase, sequence (P81908 whole entry): as the sequence (P81908 whole entry) above

| Structure (SMILES) | inhibition [1] | IC50 (Acetylcholinesterase) | IC50 (Cholinesterase) | pKa at 52 µM [2] |
| --- | --- | --- | --- | --- |
| C[n+]1ccc2cc(-c3ccccc3)[nH]c(=O)c2c1 | 51.6% | – | – | – |
| Oc1nc2c(c3cc[n+](Cc4ccccc4)cc13)CCc1ccccc1-2 | inactive | – | – | – |
| CC[n+]1ccc2c3c(nc(O)c2c1)-c1ccccc1C3 | 77.3% | 1550 nM | – | – |
| CC[n+]1ccc2cc(-c3ccccn3)nc(O)c2c1 | 48.5% | – | – | – |
| Oc1nc(-c2ccc3ccccc3c2)cc2cc[n+](Cc3ccccc3)cc12 | 97.1% | 990 nM | 2880 nM | – |
| Oc1nc(-c2ccccc2)cc2cc[n+](Cc3ccccc3)cc12 | 76.4% | 2570 nM | 4990 nM | – |
| CC[n+]1ccc2cc(-c3ccccc3)nc(O)c2c1 | 45.9% | – | – | – |
| CC[n+]1ccc2cc(-c3ccc4ccccc4c3)nc(O)c2c1 | 59.5% | – | – | – |
| C[n+]1ccc2cc(-c3ccccc3)nc(O)c2c1 | – | – | – | 8.7 |
